Article PMC2807935 (Naunyn-Schmiedeberg's Archives of Pharmacology, 2010)
Several values for one entry are separate records, joined by “and”; a condition that tells them apart may be missing. Equal values may be shown once.

Legend:
[1] = at 200 mg; ref Brune and Hinz [2004]; Hinz et al. [2007]; cited from earlier work
[2] = Pharmacokinetics of oral etoricoxib in plasma, CSF and tissue exudate; type: in vivo, human; conditions: for Tmax: t max
[3] = system: PGE2 production in tissue; test: PGE2 concentrations in tissue exudate; type: in vivo, human
Summary of the method: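 Patients given oral 120 mg or placebo at 7.00 am on postoperative day 1 after non-cemented hip arthroplasty. Hip drain emptied 1 h before each scheduled time (0, 1, 3, 8, 12, 24 h), then exudate collected over 60 min. Exudate centrifuged, supernatant frozen at −30°C. PGE2 measured by enzyme immunoassay (LOQ 15 pg/mL). Times are collection-interval midpoints; changes expressed versus baseline.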

[4] = Secondary clinical parameters: pain scores, analgesic consumption, side effects; type: in vivo, human
[5] = system: COX-2; conditions: after a single dose of 120 mg; ref Dallob et al. [2003]; cited from earlier work
[6] = system: plasma proteins; conditions: ref Agrawal et al. [2003b]; cited from earlier work
[7] = post-dose, monkeys; ref Riendeau et al. [2001]; cited from earlier work
[8] = cited from earlier work
[9] = patient R02, 50% of peak concentrations
[10] = patient R06, 50% of peak concentrations

Cc1ccc(-c2cc(C(F)(F)F)nn2-c2ccc(S(N)(=O)=O)cc2)cc1 [celecoxib]
Bioavailability [1]: 20–60%

Cc1ccc(-c2ncc(Cl)cc2-c2ccc(S(C)(=O)=O)cc2)cn1 [etoricoxib]
CSF concentration ([2]; 1 h later than in plasma): > 29 ng/mL | CSF concentration at 1 h as part of the peak CSF concentration ([2]; 1 h post-dose): 34% | Etoricoxib in tissue exudate ([2]; 2.5 h): virtually no drug detected | Concentration in CSF as fraction of that in plasma at corresponding times ([2]; AUC0–24h and max. concentration ratios): 1/20 | Cmax ([2]; CSF, n = 5, mean (± SD)): 68.4 (30.6) ng/mL | Time to plateau in plasma and CSF ([2]; both compartments): about 2 h | Plasma concentration ([2]; during the first hour after 120 mg oral): > 360 ng/mL | Cmax ([2]; human, CSF, oral, 120 mg, c max, n = 5, mean (± SD)): ~70 ng/mL | Tmax ([2]; human, CSF, oral, 120 mg, n = 5, median (range)): 8 h | AUC(0-t) ([2]; human, CSF, po, 120 mg, AUC0–24h, n = 5, 120 mg oral, mean (± SD)): 955 ng·h/mL | Kp at 8 h ([2]; human, CSF/plasma, oral, 120 mg, CSF/plasma conc. ratio at t max, n = 5, mean (± SD), at 8 h): 0.06 | Kp ([2]; human, CSF/unbound plasma, oral, 120 mg, CSF/plasma ratio of the unbound fractions (CSF/Pu), at equilibrium (2–24 h), estimated): ~0.56 | Cmax ([2]; human, plasma, oral, 120 mg, c max, plasma, n = 5 subgroup, mean (± SD)): 1440 ng/mL | Cmax ([2]; human, plasma, oral, 120 mg, c max, n = 8 (all patients), mean (± SD)): 1740 ng/mL | Tmax ([2]; human, plasma, oral, 120 mg, plasma, n = 5 subgroup, median (range)): 4 h | Tmax ([2]; human, plasma, oral, 120 mg, n = 8 (all patients), median (range)): 3 h | Individual CSF lag times with respect to (50%) peak plasma concentration ([2]; in all but one case): ≤ 2 h | Time to meaningful (COX-2 inhibitory) CSF concentrations ([2]; in nearly all patients): ≤ 2 h | Max. CSF/plasma conc. ratio ([2]; individual maximal concentration ratios, between 3 and 12 h, mean ± SD, n = 5): 7.3 (2.1) % | Time of peak CSF concentration ([2]; mean concentration-time curve, CSF): 8 h | Lag time plasma vs. CSF ([2]; mean of patients): 2 h | Lag time plasma vs. tissue exudate ([2]; mean of patients): 3.8 h | Lag time plasma vs. tissue exudate ([2]; median of patients, without correction for the delay of sampling): 4 h | CSF/plasma ratio AUC0–24h ([2]; n = 5, mean (range) of individual ratios): 4.4% and 4.4 (2–7) % | CSF/plasma conc. ratio at t max ([2]; n = 5, mean (± SD), at 8 h): 6.3 (2.0) % | t max for CSF/plasma conc. ratio ([2]; n = 5, median (range)): 8 (3–12) h | Lag time plasma vs. CSF ([2]; patient R01, 50% of peak concentrations): 1 h | Lag time plasma vs. tissue exudate ([2]; patient R01, with respect to 50% of peak concentrations): 4 h | Lag time plasma vs. CSF [2, 9]: 2 h | Lag time plasma vs. tissue exudate [2, 9]: 4 h | Lag time plasma vs. CSF ([2]; patient R05, in brackets: invalid data due to missing values): (2) h | Lag time plasma vs. CSF [2, 10]: 0 h | Lag time plasma vs. tissue exudate [2, 10]: 1.5 h | Lag time plasma vs. tissue exudate ([2]; patient R07, 50% of peak concentrations): 6.5 h | Lag time plasma vs. CSF ([2]; patient R07, in brackets: invalid data due to missing values): (3) h | Lag time plasma vs. CSF ([2]; patient R09, 50% of peak concentrations): 7 h | CSF peak concentration ([2]; patient R09, 8 h post-medication): 108 ng/mL | Median CSF lag time with respect to 50% of the peak concentration in plasma ([2]; patient R09 not included): 0.5 h | Range of CSF lag time with respect to 50% of the peak concentration in plasma ([2]; patient R09 not included): 0 to 2 h | Lag time plasma vs. tissue exudate ([2]; patient R10, 50% of peak concentrations): 3 h | Lag time plasma vs. CSF ([2]; patient R10, in brackets: invalid data due to missing values): (0) h | Lag time plasma vs. CSF ([2]; patient R12, 50% of peak concentrations): 0 h | PGE2 concentration in tissue exudate, overall for all values (PGE2 Hip, n = 88) ([3]; 120 mg etoricoxib oral, day 1 post-surgery, n = 8, mean (SD)): 11.9 (10.2) ng/mL | PGE2 concentration in tissue exudate ([3]; 0.5 h after 120 mg oral, midpoint of collection interval, mean (SD)): 18.1 (8.8) ng/mL | PGE2 concentration in tissue exudate ([3]; 1.5 h after 120 mg oral, mean (SD)): 24.4 (10.5) ng/mL | PGE2 concentration in tissue exudate ([3]; 2.5 h after 120 mg oral, mean (SD)): 20.9 (16.1) ng/mL | PGE2 concentration in tissue exudate ([3]; 5.0 h after 120 mg oral, mean (SD)): 16.9 (13.6) ng/mL | PGE2 concentration in tissue exudate ([3]; 7.5 h after 120 mg oral, mean (SD)): 12.1 (9.3) ng/mL | PGE2 concentration in tissue exudate ([3]; 9.5 h after 120 mg oral, mean (SD)): 7.9 (6.0) ng/mL | PGE2 concentration in tissue exudate ([3]; 11.5 h after 120 mg oral, mean (SD)): 6.4 (5.1) ng/mL | PGE2 concentration in tissue exudate ([3]; 17.5 h after 120 mg oral, mean (SD)): 6.2 (6.2) ng/mL | PGE2 concentration in tissue exudate ([3]; 23.5 h after 120 mg oral, mean (SD)): 2.3 (0.7) ng/mL | Duration of the significant PGE2 difference to placebo ([3]; till the end of the observation period): 18 h | PGE2 concentration in tissue exudate ([3]; time point Pre (baseline), n = 8, mean (SD)): 7.7 (5.4) ng/mL | Time after medication at which the PGE2 difference to placebo became significant ([3]; tissue exudate samples, material produced about 2 h after medication): 5 h | Perioperative side effects ([4]; 120 mg oral on postoperative day 1): no perioperative side effects related to the administration of etoricoxib | Postoperative pain and opioid consumption versus placebo ([4]; both groups received standard IT and parenteral pain medication, study not designed to detect differences): no meaningful differences | Ex vivo whole blood IC50 of COX-2 inhibition [5]: about 360 ng/mL | Bound to plasma proteins [6]: 92% | Onset of antipyretic action [7]: about 2 h | Time after administration within which etoricoxib interferes with surgical pain ([8]; patients, ref Clarke et al. [2009]): ≤ 2 h | Time after surgery before which etoricoxib was not analgesic ([8]; thyroid surgery, ref Smirnov et al. [2008]): ≥ 6 h
